Experimental data: ChEMBL document CHEMBL1764953, “Discovery of orally active carboxylic acid derivatives of 2-phenyl-5-trifluoromethyloxazole-4-carboxamide as potent diacylglycerol acyltransferase-1 inhibitors for the potential treatment of obesity and diabetes” (J Med Chem, 2011)
Blank lines part the entries; values can stand above or below the compound they belong to.

Legend:
hERG [1] = target: T1, hERG (Homo sapiens, UniProt Q12809); assay: Inhibition of human ERG-mediated current expressed in CHO cells by patch clamp method; format: cell-based; settings: CHO cells expressing human ERG
Outline: (§1)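 hERG-transfected CHO cells on automated whole-cell patch clamp at a holding potential of −80 mV; 1 s depolarizing pulse at 0.1 Hz; tail current measured at −40 mV. Sequence: 0.3% DMSO vehicle, three ascending log-interval concentrations up to 30 μM or the solubility limit, then 1 μM E-4031. At least 3 cells per compound; data normalized to vehicle and fitted with the Hill equation.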

[2] = Cmax in diet-induced obese mouse plasma at 25 mg/kg administered as suspension; format: ADME, organism-based; set-up: dose 25 mg/kg
hERG [3] = target: T1, hERG; assay: Inhibition of human ERG-mediated current expressed in CHO cells at 1 uM by patch clamp method; format: cell-based; settings: CHO cells expressing human ERG; outline: as §1
hERG [4] = target: T1, hERG; assay: Inhibition of human ERG-mediated current expressed in CHO cells at 30 uM by patch clamp method; format: cell-based; settings: CHO cells expressing human ERG; outline: as §1
hERG [5] = target: T1, hERG; assay: Inhibition of human ERG-mediated current expressed in CHO cells at 3 uM by patch clamp method; format: cell-based; settings: CHO cells expressing human ERG; outline: as §1
[6] = target: T2, Diacylglycerol O-acyltransferase 1 (Homo sapiens, UniProt O75907); assay: Inhibition of human DGAT1 expressed in baculovirus infected insect cells after 1 hr using palmitoyl-1-14C-coenzyme A by phospholipid flashplate assay
T2 sequence (O75907 whole entry): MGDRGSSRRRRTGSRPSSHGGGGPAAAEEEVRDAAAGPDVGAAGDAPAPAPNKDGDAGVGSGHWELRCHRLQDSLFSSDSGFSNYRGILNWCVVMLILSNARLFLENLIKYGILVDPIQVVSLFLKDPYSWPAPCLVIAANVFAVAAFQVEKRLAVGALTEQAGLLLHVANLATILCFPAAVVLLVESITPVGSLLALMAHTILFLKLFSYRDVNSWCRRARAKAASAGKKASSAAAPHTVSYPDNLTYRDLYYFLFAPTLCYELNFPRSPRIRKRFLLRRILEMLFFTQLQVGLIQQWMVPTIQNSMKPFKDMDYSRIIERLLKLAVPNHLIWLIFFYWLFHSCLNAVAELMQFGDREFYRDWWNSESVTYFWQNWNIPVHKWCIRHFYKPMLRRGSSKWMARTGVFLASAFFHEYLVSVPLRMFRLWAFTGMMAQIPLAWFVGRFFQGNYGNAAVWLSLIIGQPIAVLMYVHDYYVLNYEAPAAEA

[7] = Solubility of the compound at mp 217 degC; format: physicochemical
[8] = target: T2, Diacylglycerol O-acyltransferase 1; assay: Inhibition of human DGAT1 expressed in CHO-K1 cells after 1 hr using 14C palmitic acid
[9] = Tmax in diet-induced obese mouse at 25 mg/kg administered as suspension; format: ADME, organism-based; set-up: dose 25 mg/kg; settings: in vivo
hERG [10] = target: T1, hERG; assay: Inhibition of human ERG
Cavia porcellus = species: Cavia porcellus; assay: Cardiotoxicity in guinea pig Langendorff heart model assessed as QT QT prolongation; format: toxicity
[11] = Oral bioavailability in rat at 5 mg/kg; format: ADME, organism-based; settings: in vivo
Rattus norvegicus = assay: Antiobesity activity in diet-induced obese rat assessed as reduction in body weight gain at 25 mg/kg, po qd; format: functional; set-up: scale not given: the % may be the effect or the level left
[12] = Clearance in rat at 5 mg/kg, iv; format: ADME, organism-based; set-up: dose 5 mg/kg, route intravenous; settings: in vivo

T1 sequence (Q12809 whole entry): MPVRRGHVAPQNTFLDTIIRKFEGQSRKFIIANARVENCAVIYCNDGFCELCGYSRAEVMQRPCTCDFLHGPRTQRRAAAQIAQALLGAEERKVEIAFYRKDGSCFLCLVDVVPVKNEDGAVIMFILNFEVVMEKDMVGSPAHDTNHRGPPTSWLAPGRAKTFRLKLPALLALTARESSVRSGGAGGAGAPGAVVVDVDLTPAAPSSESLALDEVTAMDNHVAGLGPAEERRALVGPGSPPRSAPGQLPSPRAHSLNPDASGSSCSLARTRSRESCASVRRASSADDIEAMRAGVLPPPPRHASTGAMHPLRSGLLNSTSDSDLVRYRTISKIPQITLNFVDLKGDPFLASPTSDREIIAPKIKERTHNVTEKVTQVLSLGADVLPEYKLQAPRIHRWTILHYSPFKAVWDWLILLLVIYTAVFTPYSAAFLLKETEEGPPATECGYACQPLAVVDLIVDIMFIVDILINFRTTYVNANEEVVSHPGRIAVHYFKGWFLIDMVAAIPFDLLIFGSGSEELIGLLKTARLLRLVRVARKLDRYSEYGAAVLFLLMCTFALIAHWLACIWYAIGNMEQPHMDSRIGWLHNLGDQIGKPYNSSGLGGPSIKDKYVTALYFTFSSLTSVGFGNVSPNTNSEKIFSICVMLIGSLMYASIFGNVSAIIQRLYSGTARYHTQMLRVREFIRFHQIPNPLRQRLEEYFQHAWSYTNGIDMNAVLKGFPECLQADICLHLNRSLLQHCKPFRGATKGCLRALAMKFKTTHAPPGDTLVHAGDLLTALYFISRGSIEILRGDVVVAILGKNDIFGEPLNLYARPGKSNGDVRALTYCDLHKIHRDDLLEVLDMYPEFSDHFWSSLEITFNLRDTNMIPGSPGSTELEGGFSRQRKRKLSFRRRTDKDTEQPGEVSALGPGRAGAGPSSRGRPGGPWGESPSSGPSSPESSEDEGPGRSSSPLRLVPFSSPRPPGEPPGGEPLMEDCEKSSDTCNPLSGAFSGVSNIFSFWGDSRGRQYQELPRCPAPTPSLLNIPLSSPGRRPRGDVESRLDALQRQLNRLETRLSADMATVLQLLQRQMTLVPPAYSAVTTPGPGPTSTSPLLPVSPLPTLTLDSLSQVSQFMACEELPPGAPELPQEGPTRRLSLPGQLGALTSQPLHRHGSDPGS

Structure (SMILES): CCOC(=O)N1CCN(c2ccc(NC(=O)c3nc(-c4ccccc4)oc3C(F)(F)F)cn2)CC1
IC20 (hERG [1]): 800 nM

Cmax [2]: < 10 ng/mL
Structure (SMILES): COC(=O)N1CCC(c2ccc(NC(=O)c3nc(-c4ccccc4)oc3C(F)(F)F)cc2)CC1

Structure (SMILES): COCCN(C)c1ccc(NC(=O)c2nc(-c3ccccc3)oc2C(F)(F)F)cc1
inhibition at 1 µM (hERG [3]): 18%

Structure (SMILES): COC(=O)N1CCN(c2ncc(NC(=O)c3nc(-c4ccccc4)oc3C(F)(F)F)cn2)CC1
inhibition at 1 µM (hERG [3]): 28%

Structure (SMILES): O=C(O)COC1CN(c2ccc(NC(=O)c3nc(-c4ccccc4)oc3C(F)(F)F)cn2)C1
inhibition at 30 µM (hERG [4]): 12%

Structure (SMILES): COC(=O)N1CCN(c2ccc(NC(=O)c3nc(-c4ccccc4)oc3C(F)(F)F)cn2)CC1
IC20 (hERG [1]): 1940 nM

Structure (SMILES): COC(=O)N1CCN(c2ccc(NC(=O)c3nc(-c4ccccc4)oc3C(F)(F)F)cc2)CC1
inhibition at 3 µM (hERG [5]): 16%

Structure (SMILES): O=C(Nc1ccc(N2CCN(C(=O)C3CC3)CC2)nc1)c1nc(-c2ccccc2)oc1C(F)(F)F
IC20 (hERG [1]): 180 nM

Structure (SMILES): O=C(Nc1ccc(N2CCN(C(=O)C3CC3)CC2)cc1)c1nc(-c2ccccc2)oc1C(F)(F)F
inhibition at 3 µM (hERG [5]): 35%

Structure (SMILES): COCCN(C)c1ncc(NC(=O)c2nc(-c3ccccc3)oc2C(F)(F)F)cn1
IC20 (hERG [1]): 1500 nM

Structure (SMILES): O=C(Nc1ccc(C2CCN(C(=O)C3CC3)CC2)nc1)c1nc(-c2ccccc2)oc1C(F)(F)F
IC20 (hERG [1]): 1730 nM

IC50 [6]: 16 nM | solubility [7]: < 1 µg/mL | EC50 [8]: 25000 nM
Structure (SMILES): O=C(Nc1ccc(N2CC(F)(F)C2)nc1)c1nc(-c2ccccc2)oc1C(F)(F)F
inhibition at 1 µM (hERG [3]): 17%

Structure (SMILES): COCCN(C)c1ccc(N(C)C(=O)c2nc(-c3ccccc3)oc2C(F)(F)F)cn1
inhibition at 30 µM (hERG [4]): 34%

Tmax [9]: 1 h | Cmax [2]: 76 ng/mL
Structure (SMILES): O=C(Nc1ccc(C2CCN(C(=O)C3CC3)CC2)cc1)c1nc(-c2ccccc2)oc1C(F)(F)F
inhibition at 3 µM (hERG [5]): 13%

Structure (SMILES): COC(=O)N1CCC(c2ccc(NC(=O)c3nc(-c4ccccc4)oc3C(F)(F)F)cn2)CC1
inhibition at 1 µM (hERG [3]): 16%

Structure (SMILES): O=C(Nc1cnc(N2CC[C@H](O)C2)nc1)c1nc(-c2ccccc2)oc1C(F)(F)F
IC20 (hERG [1]): 10000 nM

Structure (SMILES): COCCN(C)c1ccc(NC(=O)c2nc(C)oc2C(F)(F)F)cn1
inhibition at 30 µM (hERG [4]): 37%

bioavailability [11]: 77% | clearance [12]: 13.5 mL/min/kg
Structure (SMILES): COCCN(C)c1ccc(NC(=O)c2nc(-c3ccccc3)oc2C(F)(F)F)cn1
IC20 (hERG [1]): 200 nM | IC20 (hERG [10]): 200 nM | Activity (Cavia porcellus): Toxic | Activity (Rattus norvegicus): 4.3%

IC50 [6]: 82 nM | EC50 [8]: 220 nM
Structure (SMILES): O=C(Nc1ccc(C2CCN(C(=O)[C@H]3CC[C@@H](C(=O)O)CC3)CC2)cc1)c1nc(-c2ccccc2)oc1C(F)(F)F
inhibition at 3 µM (hERG [5]): 21%

Structure (SMILES): CCOC1CN(c2ccc(NC(=O)c3nc(-c4ccccc4)oc3C(F)(F)F)cn2)C1
IC20 (hERG [1]): 370 nM

Structure (SMILES): O=C(Nc1ccc(N2CCN(C(=O)[C@H]3CC[C@H](C(=O)O)CC3)CC2)cc1)c1nc(-c2ccccc2)oc1C(F)(F)F
inhibition at 1 µM (hERG [3]): 5%

Structure (SMILES): O=C(Nc1ccc(N2CCN(C(=O)[C@H]3CC[C@@H](C(=O)O)CC3)CC2)cc1)c1nc(-c2ccccc2)oc1C(F)(F)F
IC20 (hERG [1]): > 10000 nM
